≈ marks a conversion by molar mass, not a printed value.
Legend:
Tubulin = assay: Inhibition of tubulin polymerization; type: functional
Method in brief: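 Glutamate-driven assembly: purified tubulin 1.0 mg/mL (10 μM) in 1.0 M monosodium glutamate pH 6.6, 1.0 mM MgCl2, 4% (v/v) DMSO, preincubated with drug 15 min at 37 °C, chilled, GTP added, then warmed 0→37 °C in cuvettes with turbidity read-out. IC50 = drug level halving extent of polymerization, obtained graphically in triplicate experiments.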

L1210 [1] = assay: In vivo inhibition of L1210 murine leukemia cells in mice (ip) at a dose of 200 mg/kg; type: functional, Mus musculus
Method in brief: (§1)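 L1210 murine leukemia in mice: tumor cells inoculated ip, drug injected ip one day later; efficacy expressed as % T/C at the stated dose.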

L1210 [2] = assay: In vitro inhibition of L1210 murine leukemia cells by using MTT assay in cell culture; type: functional, cell-based; conditions: Mus musculus
Method in brief: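 L1210 murine leukemia cells in culture; cytotoxicity measured by MTT assay, reported as IC50 in μg/mL.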

L1210 [3] = assay: In vivo inhibition of L1210 murine leukemia cells in mice (ip) at a dose of 100 mg/kg; type: functional, Mus musculus; method in brief: as §1
L1210 [4] = assay: […]; type: functional, Mus musculus; conditions: dose 150 mg/kg
Method in brief: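 Murine L1210 leukemia cells were inoculated intraperitoneally into mice. Drug was injected intraperitoneally one day after tumor inoculation. Therapeutic efficacy was read out as % T/C at the stated dose in mg/kg.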

L1210 [5] = assay: In vivo inhibition of L1210 murine leukemia cells in mice (ip) at a dose of 50 mg/kg; type: functional, Mus musculus; method in brief: as §1
L1210 [6] = assay: In vivo inhibition of L1210 murine leukemia cells in mice (ip) at a dose of 25 mg/kg; type: functional, Mus musculus; method in brief: as §1

Row | Structure (SMILES) | IC50 (Tubulin) | T/C (L1210 [1]) | IC50 (L1210 [2]) | T/C (L1210 [3]) | T/C (L1210 [4]) | T/C (L1210 [5]) | T/C (L1210 [6])
1 | Oc1nc(CC(c2ccccc2)N2CCOCC2)nc2ccc(Cl)cc12 (stereo not given) | > 40 µM | 125% | – | – | – | – | –
2 | Oc1nc(/C=C/c2ccccc2)nc2ccc(F)cc12 | 5.4 µM | – | 0.05 µg/mL (≈ 0.188 µM) | 129% | – | – | –
3 | Oc1nc(CCc2ccccc2)nc2ccc(Cl)cc12 | 7.3 µM | 113% | 0.01 µg/mL (≈ 0.0351 µM) | – | – | – | –
4 | O=S1(=O)N=C(/C=C/c2ccccc2)Nc2ccccc21 | > 40 µM | 91% | > 1 µg/mL | – | – | – | –
5 | Oc1nc(/C=C/c2ccccc2)nc2cc(N3CCCCC3)c(F)cc12 | > 40 µM | 85% | 0.2 µg/mL (≈ 0.572 µM) | – | – | – | –
6 | Oc1nc(C#Cc2ccccc2)nc2ccc(Cl)cc12 | > 40 µM | 125% | 0.002 µg/mL (≈ 0.00712 µM) | – | – | – | –
7 | Nc1ccccc1C(=O)Oc1ccc2nc(/C=C/c3ccccc3)nc(O)c2c1 | > 40 µM | – | > 1 µg/mL | – | 99% | – | –
8 | Nc1ccc2nc(/C=C/c3ccccc3)nc(O)c2c1 | > 40 µM | – | 0.6 µg/mL (≈ 2.28 µM) | – | – | – | –
9 | Oc1nc(/C=C/c2ccccc2)nc2cccc(Cl)c12 | > 40 µM | – | > 1 µg/mL | 100% | – | – | –
10 | COc1ccc2nc(CC(c3ccccc3)N3CCCCC3)nc(O)c2c1 (stereo not given) | 14 µM | – | 0.001 µg/mL (≈ 0.00275 µM) | 107% | – | – | –
11 | Oc1nc(Cc2ccccc2)nc2ccc(Cl)cc12 | > 40 µM | – | > 1 µg/mL | – | – | – | –
12 | CN1CCN(c2cc3nc(/C=C/c4ccccc4)nc(O)c3cc2F)CC1 | > 40 µM | – | 0.2 µg/mL (≈ 0.549 µM) | – | – | 100% | –
13 | Oc1nc(/C=C/c2ccccc2)nc2ccc3ncccc3c12 | > 40 µM | – | 0.4 µg/mL (≈ 1.34 µM) | – | – | 95% | –
14 | COc1cc2nc(/C=C/c3ccccc3)nc(O)c2cc1OC | 3.3 µM | 96% | 0.03 µg/mL (≈ 0.0973 µM) | – | – | – | –
15 | COc1ccc2c(O)nc(/C=C/c3ccccc3)nc2c1 | 5.7 µM | 100% | 0.001 µg/mL (≈ 0.00359 µM) | – | – | – | –
16 | Cc1ccc2nc(/C=C/c3ccccc3)nc(O)c2c1 | 2 µM | – | 0.02 µg/mL (≈ 0.0762 µM) | – | – | – | 107%
17 | Oc1nc(/C=C/c2ccccc2)nc2sccc12 | > 40 µM | 92% | > 1 µg/mL | – | – | – | –
18 | Oc1nc(/C=C/c2ccccc2)nc2ccc(Cl)cc12 | 2.5 µM | – | 0.001 µg/mL (≈ 0.00354 µM) | – | – | 146% | –
19 | Oc1ccc2nc(/C=C/c3ccccc3)nc(O)c2c1 | > 40 µM | – | 0.006 µg/mL (≈ 0.0227 µM) | 99% | – | – | –
20 | Oc1nc(/C=C/c2ccccn2)nc2ccc(Cl)cc12 | > 40 µM | 91% | 0.61 µg/mL (≈ 2.15 µM) | – | – | – | –
21 | O=c1oc(/C=C/c2ccccc2)nc2c(O)nc(O)nc12 | > 40 µM | – | > 1 µg/mL | – | – | 94% | –
